Reference: ChEMBL document CHEMBL1125478, “The discovery of (2S,3S)-cis-2-(diphenylmethyl)-N-[(2-methoxyphenyl)methyl]-1- azabicyclo[2.2.2]-octan-3-amine as a novel, nonpeptide substance P antagonisst” (J Med Chem, 1992)

Columns and labels:
[1] = system: Cavia porcellus; assay: (§1) Inhibition of SP-induced plasma extravasation in guinea pig after peroral administration at a dose 15 mg/kg; type: functional; details: route oral
Method in brief: (§2)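 Male Hartley guinea pigs (350-400 g), pentobarbital-anaesthetised; Evans Blue 30 mg/kg iv, then 5 min later SP (20 nM, 50 μL/site) intradermally. Dorsal skin punches extracted in formamide 24 h, 60 °C; OD 600 nm.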

[2] = system: Rattus norvegicus; assay: Inhibition of SP-induced salvation after intraperitoneal administration of the durg at a concentration of 50 mg/kg in rats; type: functional; details: ip
Method in brief: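 Fasted male Sprague-Dawley rats given compound 50 mg/kg ip in 0.05 N HCl, or saline, 30 min before SP 4.7 nmol/kg by tail vein under pentobarbital. Saliva collected on preweighed swabs until response subsided (about 4 min), weighed. Percent inhibition of SP response.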

[3] = system: Cavia porcellus; assay: Inhibition of capsaicin-induced plasma extravasation in guinea pig ureter after intraperitoneal injection; type: functional; details: ip
Method in brief: (§3)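 Fasted male Hartley guinea pigs (300-400 g), pentobarbital-anaesthetised; Evans Blue 30 mg/kg iv, then capsaicin 30 μM, 10 mL intraperitoneally. Compound 10 mg/kg po 1 h prior. Ureter removed after 10 min, formamide-extracted 24 h at 60 °C, OD 600 nm.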

[4] = species: Cavia porcellus; assay: Inhibition of capsaicin-induced plasma extravasation after 10 mL injection of 30 uM capsaicin in to the peritoneal cavity of guinea pig ureter; type: functional; method in brief: as §3
[5] = target: Substance-P receptor (Homo sapiens, UniProt P25103); assay: Binding affinity towards Tachykinin receptor 1 in human IM-9 cells using [3H]-substance P as ligand; type: cell-based
Chain of Substance-P receptor (P25103 whole entry): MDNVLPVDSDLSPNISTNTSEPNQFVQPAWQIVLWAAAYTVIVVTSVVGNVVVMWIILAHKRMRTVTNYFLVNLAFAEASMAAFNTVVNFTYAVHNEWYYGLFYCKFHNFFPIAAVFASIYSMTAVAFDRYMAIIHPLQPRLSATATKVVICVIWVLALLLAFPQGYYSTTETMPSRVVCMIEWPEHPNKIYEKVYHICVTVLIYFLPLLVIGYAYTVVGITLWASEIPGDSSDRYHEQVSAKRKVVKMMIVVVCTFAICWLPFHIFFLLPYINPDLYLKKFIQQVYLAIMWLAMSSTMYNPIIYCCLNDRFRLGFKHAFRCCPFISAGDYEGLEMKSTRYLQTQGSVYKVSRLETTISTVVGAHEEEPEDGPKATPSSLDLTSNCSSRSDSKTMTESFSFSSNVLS
Method in brief: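 Displacement of [³H]SP (0.5 nM final) from human IM-9 cell preparation in 50 mM TRIS-HCl pH 7.7 with MnCl2, BSA, bacitracin, leupeptin, […], phosphoramidon; 20 min, room temperature, dark. Filtration on polyethylenimine-soaked GF/B filters, scintillation counting. IC50 from six-point curves, duplicates; mean ± SEM of three experiments.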

[6] = target: T1, Neuromedin-K receptor (Cavia porcellus, UniProt P30098); assay: Inhibitory activity against Tachykinin receptor 3 in guinea pig cortex [125I]-BH-eledoisin as radioligand
T1 sequence (P30098 whole entry): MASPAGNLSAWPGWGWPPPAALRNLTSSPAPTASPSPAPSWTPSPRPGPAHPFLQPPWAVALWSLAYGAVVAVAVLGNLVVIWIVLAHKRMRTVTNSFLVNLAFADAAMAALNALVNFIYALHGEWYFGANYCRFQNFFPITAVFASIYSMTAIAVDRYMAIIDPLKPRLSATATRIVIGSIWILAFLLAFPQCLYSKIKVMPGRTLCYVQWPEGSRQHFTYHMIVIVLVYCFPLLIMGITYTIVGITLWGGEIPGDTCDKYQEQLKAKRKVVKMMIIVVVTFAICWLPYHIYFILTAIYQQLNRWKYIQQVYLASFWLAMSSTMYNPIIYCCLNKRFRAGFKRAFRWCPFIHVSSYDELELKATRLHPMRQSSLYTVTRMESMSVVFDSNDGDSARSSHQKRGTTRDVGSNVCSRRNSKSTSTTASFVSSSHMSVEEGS
Method in brief: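 Guinea pig cortical membranes (6 mg/mL) in 50 mM Tris-HCl with 1 mM MnCl₂, 50 μg/mL chymostatin, 0.02% BSA and 0.1 nM [¹²⁵I]BH-eledoisin final, with test compound, 60 min at 22 °C. Nonsaturable binding defined with 1 μM eledoisin. Filtration and radioactivity counting.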

[7] = target: T2, Substance-K receptor (Mesocricetus auratus, UniProt P51144); assay: Inhibitory activity against [125I]neurokinin binding to Tachykinin receptor 2 in hamster urinary bladder
T2 sequence (P51144 whole entry): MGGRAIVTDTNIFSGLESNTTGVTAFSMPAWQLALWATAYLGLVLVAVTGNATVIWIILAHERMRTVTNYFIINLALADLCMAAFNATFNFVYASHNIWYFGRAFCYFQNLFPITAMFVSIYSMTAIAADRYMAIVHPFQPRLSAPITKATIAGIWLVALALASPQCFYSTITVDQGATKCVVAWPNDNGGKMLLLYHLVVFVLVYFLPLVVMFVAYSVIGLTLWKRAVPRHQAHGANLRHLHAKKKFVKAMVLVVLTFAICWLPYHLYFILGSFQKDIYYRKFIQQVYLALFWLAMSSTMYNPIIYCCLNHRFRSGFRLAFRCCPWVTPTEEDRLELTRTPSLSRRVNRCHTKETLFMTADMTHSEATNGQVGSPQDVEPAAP

[8] = system: Cavia porcellus; assay: as §1; type: functional; details: route oral; remark: listed apart in the source
Method in brief: as §2, with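 “intradermally. Compound 15 mg/kg po 1 h before SP.” for “intradermally.”, “nm. Percent inhibition or ED50 with 95% confidence limits.” for “nm.”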

[9] = species: Cavia porcellus; assay: Ability to block SP-induced excitation of neurons in the locus coeruleus in guinea pig brain; type: functional

| Compound | inhibition in vivo at 15 mg/kg [1] [%] | inhibition in vivo at 50 mg/kg [2] [%] | ED50 [3] [mg/kg] | Inhibition [4] [%] | IC50 [5] [nM] | IC50 [6] [nM] | IC50 [7] [nM] | ED50 [8] [mg/kg] | IC50 [9] [nM] |
| --- | --- | --- | --- | --- | --- | --- | --- | --- | --- |
| Clc1ccccc1CN[C@H]1C2CCN(CC2)[C@H]1C(c1ccccc1)c1ccccc1 | 38 | < 43.9 | 7 | – | – | – | – | – | – |
| Clc1cccc(CN[C@H]2C3CCN(CC3)[C@H]2C(c2ccccc2)c2ccccc2)c1 | -6 | < 52.8 | – | 23 | – | – | – | – | – |
| CCc1ccccc1CN[C@H]1C2CCN(CC2)[C@H]1C(c1ccccc1)c1ccccc1 | 79 | 16.7 | 4 | – | 16.7 | – | – | – | – |
| COc1ccccc1CN[C@@H]1C2CCN(CC2)[C@@H]1C(c1ccccc1)c1ccccc1 | 39 | < 66.9 | 6 | – | – | – | – | – | – |
| COc1ccccc1CN[C@H]1C2CCN(CC2)[C@@H]1C(c1ccccc1)c1ccccc1 | 28 | 11.3 | – | 18 | – | – | – | – | – |
| c1ccc(CN[C@H]2C3CCN(CC3)[C@H]2C(c2ccccc2)c2ccccc2)cc1 | -9 | 0 | – | -21 | 16 | – | – | – | – |
| Clc1ccc(CN[C@H]2C3CCN(CC3)[C@H]2C(c2ccccc2)c2ccccc2)cc1 | 8 | < 27 | – | 34 | – | – | – | – | – |
| COc1ccccc1CN[C@H]1C2CCC(CC2)[C@H]1C(c1ccccc1)c1ccccc1 | -9 | – | – | -67 | > 32000 | – | – | – | – |
| COc1ccccc1CN[C@H]1C2CCN(CC2)[C@H]1Cc1ccccc1 | 35 | 0 | – | -30 | 487 | – | – | – | – |
| COc1ccccc1CN(C)[C@H]1C2CCN(CC2)[C@H]1C(c1ccccc1)c1ccccc1 | 13 | – | – | -13 | – | – | – | – | – |
| COc1ccccc1CN[C@H]1C2CCN(CC2)[C@H]1C(c1ccccc1)c1ccccc1 [CP-96345] | – | < 76.2 | 2.3 | – | – | > 10000 | > 10000 | 4.4 | 90 |
